Bioassay records from PubChem.
An excerpt weighted towards active compounds, which were near 1.7% of everything screened.
EBV gp42 block: inhibitors of Epstein-Barr virus glycoprotein 42; Fluorescence polarization binding assay, mP read-out; inhibition, % (tested at 21.74 µM); 220,000 tested, 0.42% active; AID 1085; in the data active = inhibition above about 50%
HCV NS3 hel inh: blocks Hepatitis C virus NS3 helicase unwinding. NS3 helicase DNA unwinding, Cy5 molecular beacon fluorescence. inhibition, % at 10.9 µM. AID 1800. 290,000 tested, 0.56% active;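 active = inhibition above the mean of all tested compounds plus 3 SD, set per campaign, cut at about 35% in these data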;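 also: 0% = DMSO wells and 100% = thioflavine S control wells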
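assay system = NS3 helicase fragment of HCV | buffer or medium = MOPS pH 6.5, MgCl2, DTT, Tween20, BSA | timing = 60 min unwinding reaction at 25 °C after ATP addition | signal = Cy5 beacon fluorescence read at start and 1 h | read-out basis = % inhibition of unwinding | control set = low DMSO, high thioflavine S at 110 µM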
ZTA DNA inh: counter-screen for EBNA-1 inhibitors: inhibitors of Epstein-Barr virus ZTA; 320,000 tested, 0.15% active; inhibition, % at 11 µM; ZTA-DNA binding, fluorescence polarization; in the data active = inhibition above about 33%
Target sequence (P03206 whole entry, looked up): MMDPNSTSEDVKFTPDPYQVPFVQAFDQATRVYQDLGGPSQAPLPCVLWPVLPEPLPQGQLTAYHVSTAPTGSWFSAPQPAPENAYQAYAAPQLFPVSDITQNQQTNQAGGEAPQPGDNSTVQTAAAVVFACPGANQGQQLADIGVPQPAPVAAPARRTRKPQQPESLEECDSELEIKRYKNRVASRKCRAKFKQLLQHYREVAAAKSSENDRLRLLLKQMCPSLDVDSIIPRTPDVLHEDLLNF
core dimer inh: HCV core protein dimerization inhibition | TR-FRET GST/Flag-core106 dimerization, 1536-well | inhibition, % at 5 µM | 300,000 tested, 0.33% active;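 active = inhibition above the mean of all tested compounds plus 3 SD, set per screening campaign, cut at about 45% in these data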
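Assay system: tagged HCV core106 pair (GST and Flag); medium: KF-containing HEPES buffer, pH 7.45, DTT, CHAPS, BSA; also added: Eu donor and XL665 acceptor anti-tag antibodies; dosing: 5 µM single dose; timing: compound-protein-antibody incubation 4 h at 22.5 °C; signal: TR-FRET 671 and 617 nm emission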
MEX-5 binding: C. elegans MEX-5 TCR-2 RNA binding activity; MEX-5/FITC-TCR2 RNA binding, fluorescence polarization; hits give low values; AID 1832; Q9XUB2; 300,000 tested, 0.38% active; activity score (negative = inhibition of binding), % at 10 µM;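 active = inhibition past about -25% in most replicates, and total fluorescence under double the plate's negative control median, limit read from the data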;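 also: 0% = DMSO and -100% = 5 µM competing unlabeled TCR2 RNA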
Target sequence (Q9XUB2 whole entry, looked up): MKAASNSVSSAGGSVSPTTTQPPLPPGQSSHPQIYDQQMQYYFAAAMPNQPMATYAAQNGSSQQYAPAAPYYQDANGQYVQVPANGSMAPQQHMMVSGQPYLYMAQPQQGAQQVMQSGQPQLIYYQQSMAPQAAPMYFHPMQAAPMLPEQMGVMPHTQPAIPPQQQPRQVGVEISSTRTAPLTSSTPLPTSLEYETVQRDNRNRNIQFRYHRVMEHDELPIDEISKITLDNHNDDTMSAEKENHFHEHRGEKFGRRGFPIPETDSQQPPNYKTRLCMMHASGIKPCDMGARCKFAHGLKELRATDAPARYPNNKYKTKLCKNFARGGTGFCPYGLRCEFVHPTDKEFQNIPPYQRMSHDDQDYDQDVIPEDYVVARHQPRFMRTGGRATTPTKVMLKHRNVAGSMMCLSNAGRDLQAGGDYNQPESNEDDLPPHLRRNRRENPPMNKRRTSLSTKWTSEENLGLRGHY
EBNA-1 inh: blocks EBNA-1 binding to DNA; EBNA-1 DNA binding, fluorescence polarization; inhibition, % at 14.8 µM; 300,000 tested, 0.34% active; in the data active = inhibition above about 28%
NS3 hel confirm: HCV NS3 helicase inhibition, confirmation assay | shares compounds with HCV NS3 hel inh | NS3 helicase DNA unwinding, Cy5 molecular beacon fluorescence | inhibition, % at 10.9 µM | 1,600 tested, 31% active | AID 1943;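 active = inhibition above the mean of all tested compounds plus 3 SD, cutoff set per campaign, cut at about 36% in these data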
DNA FID counter: displaces DNA intercalator in HCV helicase counter-screen; DNA fluorescent intercalator displacement, fluorescence; inhibition, % at 7.9 µM; 1,600 tested, 4% active; shares compounds with HCV NS3 hel inh; AID 1945; in the data active = inhibition above about 37%;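 also: 0% = vehicle and 100% = reference compound; higher means more displacement of ethidium bromide from the DNA hairpin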
FID counter DR: displaces fluorescent intercalator from DNA, HCV helicase counter-screen. shares compounds with HCV NS3 hel inh. fluorescent intercalator displacement from DNA, fluorescence. IC50, µM. 120 tested, under 10 active. AID 2172
EBNA-1 inh conf: EBNA-1 (EBV) inhibition, confirmation | shares compounds with EBNA-1 inh | Recombinant EBNA-1 DBD, Cy5-DNA fluorescence polarization | inhibition, % at 14.8 µM | 830 tested, 35% active | AID 2292;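 active = mean inhibition across replicates above a set limit taken from the earlier primary screen, cut at about 28% in these data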;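 also: plate controls were EBNA-1 protein with DMSO for no effect and wells lacking EBNA-1 for full effect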
ZTA counter trip: blocks Epstein-Barr virus ZTA in triplicate, EBNA-1 counter-screen; shares compounds with EBNA-1 inh; Zta-ZRE DNA binding, Cy5 fluorescence polarization; inhibition, % at 11.1 µM; 830 tested, under 10 active; AID 2328;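 active = mean inhibition over triplicates above a set limit taken from the primary EBNA-1 screen, cut at about 37% in these data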;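 also: purified full length Zta protein with Cy5 labeled ZRE DNA probe; 0% = Zta with DMSO and 100% = wells lacking Zta protein; inhibitors lower polarization by freeing the labeled DNA probe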
ZTA inh confirm: confirmation of Epstein-Barr virus ZTA DNA binding inhibitors. shares compounds with ZTA DNA inh. Zta-ZRE DNA binding, fluorescence polarization. inhibition, % at 11.1 µM. 320 tested, 30% active. AID 2361;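 active = mean inhibition across triplicate runs above the hit threshold derived for the original primary screen, cut at about 33% in these data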;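 also: 0% = Zta with DMSO and 100% = wells lacking Zta protein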
EBNA-1 counter: EBNA-1 DNA binding inhibition, counter-screen for ZTA; AID 2362; inhibition, % at 14.8 µM; fluorescence polarization; shares compounds with ZTA DNA inh; 320 tested, under 10 active
An asterisk follows results filed as active; / = no result given. Unless noted, no rule for the calls is given here.

SMILES | EBV gp42 block | HCV NS3 hel inh | ZTA DNA inh | core dimer inh | MEX-5 binding | EBNA-1 inh | ZTA inh confirm | EBNA-1 counter | others
COC(=O)C1=C(c2cccc(OC)c2OC)C[C@@H]2CC[C@H]1N2C(=O)NCc1cccc2ccccc12 | / | / | 11 | 9 | -1 | 5 | / | /
CN1C(=O)/C(=C/c2ccc(Cl)s2)C(=O)NC1=S | / | 26 | 0 | -4 | 5 | -4 | / | /
CN(C)C(=O)Oc1noc2cc(Cl)ccc12 | -7 | -13 | 9 | 4 | -1 | 34* | / | / | EBNA-1 inh conf=-8;ZTA counter trip=-5
CCOC(=O)CC(NC(=O)C(Cc1ccc(N(CCCl)CCCl)cc1)NC(C)=O)C(=O)OCC (centres undefined) | -6 | 0 | -21 | 1 | 4 | -8 | / | /
CC1Oc2cc3c(-c4c(O)cc(O)c5c(O)c6c(cc45)OC(C)C(C)C6=O)c(O)cc(O)c3c(O)c2C(=O)C1C (centres undefined) | 4 | 50* | -1 | -10 | 1 | 5 | / | / | NS3 hel confirm=96*;DNA FID counter=64*
COc1ccc(OC)c(N2C(=O)/C(=C/c3ccco3)C(=O)NC2=S)c1 | / | 44* | 75* | 83* | -2 | 103* | / | / | NS3 hel confirm=104*;DNA FID counter=62*
CCOC(=O)c1c(NS(=O)(=O)c2ccccc2)n(CCCOC)c2nc3ccccc3nc12 | 15 | 8 | 56* | 7 | -26* | 7 | -4 | -10
O=c1[nH]c(=O)n(CCc2ccccc2)c(O)c1C=NCc1ccc2c(c1)OCO2 | -12 | -5 | -4 | 9 | 0 | 31* | / | / | EBNA-1 inh conf=46*;ZTA counter trip=-6
COC(=O)C1=C(c2cc3ccccc3o2)C[C@@H]2CC[C@H]1N2C(=O)NCc1ccc(C(F)(F)F)cc1 | / | / | 11 | 20 | -2 | -8 | / | /
CCCCC(=O)N/N=C/c1c(O)n(CC)c(=S)[nH]c1=O | -22 | -7 | 36* | 9 | -1 | 7 | -3 | -8
CC(C)(C)N1C(=O)NC(=O)/C(=C\c2ccc3c(c2)CCN3CCCCl)C1=O | -13 | 97* | 7 | 13 | 1 | -1 | / | / | NS3 hel confirm=-12;DNA FID counter=4
O=c1[nH]c(=O)n(Cc2ccco2)c(O)c1C=NCc1cccs1 | -9 | 2 | -13 | -1 | -4 | -1 | / | /
Cn1c(O)c(/C=N/N2CCCCC2)c(=O)[nH]c1=O | -6 | 1 | 37* | 2 | 1 | 2 | 1 | 4
O=C1NC(=O)N(Cc2ccco2)C(=O)/C1=C/C=C/c1ccco1 | -129 | 33 | 35* | 21 | 8 | 12 | 31 | 7
Cc1ccc(OCCn2cccc2/C=C2/C(=O)NC(=O)N(Cc3ccco3)C2=O)cc1 | -23 | 27 | 14 | 10 | -4 | 2 | / | /
CN1C(=O)/C(=C/C=C/c2ccco2)C(=O)NC1=S | -17 | 33 | 34* | 18 | -80* | 1 | 69* | 10
CCCCCCC(=O)N/N=C/c1c(O)n(CCCC)c(=S)[nH]c1=O | -3 | 17 | -2 | -1 | -6 | 12 | / | /
CC(=O)Cc1c[nH]c2ccccc12 | -11 | -16 | -7 | 3 | 0 | -10 | / | /
CCOc1cc2c(cc1OCC)-n1cccc1C(c1c(O)cccc1OC)NC2 (centres undefined) | / | -72 | -10 | -5 | 1 | 4 | / | /
CC(C)c1ccc(-n2c(O)c(C=NC(CCS(C)=O)C(=O)O)c(=O)[nH]c2=S)cc1 (centres undefined) | -7 | 40* | 1 | -5 | 1 | -8 | / | / | NS3 hel confirm=-8;DNA FID counter=12
CCN(CC)c1ccc(N=Cc2c(O)n(Cc3ccco3)c(=O)[nH]c2=O)cc1 | -34 | 37* | 37* | 6 | / | -7 | 4 | -10 | NS3 hel confirm=4;DNA FID counter=-2
O=C(O)CC1OCC=C2CN3CCC45C6=CC(=O)C(=O)C([N+](=O)[O-])=C6NC4C1C2CC35 (centres undefined) | -10 | 19 | 41* | 22 | -4 | -19 | 67* | -2 | NS3 hel confirm=-16;DNA FID counter=17
CCN1C(=O)/C(=C\c2ccc([N+](=O)[O-])s2)C(=O)NC1=S | 1 | 31 | / | / | / | / | / | /
CN1/C(=C\C=Nc2ccccc2)C(C)(C)c2ccccc21 | -10 | -8 | 7 | 2 | -1 | 10 | / | /
COc1ccc(C2(c3cccc(O)c3OC)CCN(C(C)=O)CC2)cc1O | / | / | 12 | 3 | 1 | 11 | / | /
SMILES | EBV gp42 block | HCV NS3 hel inh | ZTA DNA inh | core dimer inh | MEX-5 binding | EBNA-1 inh | ZTA inh confirm | EBNA-1 counter | others
O=S(=O)(NC1CCCCC1)OCC(Cl)(Cl)Cl | / | 9 | 5 | 6 | 0 | 15 | / | /
O=C1C(=O)c2ccccc2-c2ccccc21 | -5 | 15 | 65* | 44 | -3 | 5 | 68* | -8
O=C(N/N=C/c1c(O)n(CCC2=CCCCC2)c(=S)[nH]c1=O)c1ccccc1 | -20 | 40* | 13 | 18 | 3 | 3 | / | / | NS3 hel confirm=99*;DNA FID counter=4;FID counter DR=>79
CCOC(=O)c1ccc(NC(=O)N2C[C@@H]3C[C@@H](C2)c2cccc(=O)n2C3)cc1 | / | -1 | 14 | 2 | -2 | 16 | / | /
CCOC(=O)c1ccc(N=Cc2c(O)n(-c3ccc(OC)cc3)c(=S)[nH]c2=O)cc1 | -11 | -2 | -4 | 3 | 0 | 5 | / | /
CCOC(=O)c1c(-n2c(C)cc(/C=C3\C(=O)NC(=O)N(C)C3=O)c2C)sc2c1CCCC2 | -15 | 6 | -3 | 24 | 1 | -16 | / | /
COC(=O)C1=C(c2ccc(OCc3ccccc3)cc2)C[C@@H]2CC[C@H]1N2C(=O)NCc1cccc(OC)c1 | / | / | -4 | / | / | / | / | /
COc1ccc(-c2csc(NC(=O)COC(=O)Cc3ccccc3)n2)cc1OC | -6 | -3 | 15 | 2 | 0 | 31* | / | / | EBNA-1 inh conf=34*;ZTA counter trip=0
CCc1ccc(N2C(=O)NC(=O)/C(=C\c3cc(C)n(-c4cc(C(=O)O)cc(C(=O)O)c4)c3C)C2=O)cc1 | / | 40* | 37* | 9 | -2 | -7 | 28 | -8 | NS3 hel confirm=-5;DNA FID counter=5
